# Assay outcomes deposited in PubChem BioAssay by several laboratories.
# Calpain2 inh = inhibitors of pig calpain II | purified calpain II, fluorogenic peptide substrate, 30 min | inhibition, % at 16 µM | 0.37% of 220,000 active | AID 1236;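 active = inhibition above about 50%, limit read from the data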
# KLK5 inh = inhibitors of human kallikrein 5; inhibition, % at 5 µM; recombinant hK5, fluorogenic AMC substrate cleavage; 0.59% of 210,000 active; Q9Y337;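 active = inhibition of 40% or more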;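 also: 0% = enzyme controls without compound and 100% = no-enzyme blanks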
# FXIIa inh 1536 = factor XIIa (human) inhibition | purified FXIIa, Boc-QGR-AMC fluorogenic substrate, 2 h | 0.3% of 220,000 active | inhibition, % at 5 µM; in the data active = inhibition above about 40%;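 also: 0% = enzyme with no compound and 100% = blank without enzyme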
# Target sequence (P00748 20-372 limits assumed): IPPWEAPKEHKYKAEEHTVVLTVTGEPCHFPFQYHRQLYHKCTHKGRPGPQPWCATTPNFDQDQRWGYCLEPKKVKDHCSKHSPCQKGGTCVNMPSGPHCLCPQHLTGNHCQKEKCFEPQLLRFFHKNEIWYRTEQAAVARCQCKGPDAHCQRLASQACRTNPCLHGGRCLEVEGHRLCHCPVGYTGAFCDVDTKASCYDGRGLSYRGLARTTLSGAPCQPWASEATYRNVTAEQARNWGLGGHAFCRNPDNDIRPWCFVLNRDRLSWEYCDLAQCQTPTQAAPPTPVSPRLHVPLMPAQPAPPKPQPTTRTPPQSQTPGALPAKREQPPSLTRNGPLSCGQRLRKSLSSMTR
# Target sequence (P00748 373-615 limits assumed): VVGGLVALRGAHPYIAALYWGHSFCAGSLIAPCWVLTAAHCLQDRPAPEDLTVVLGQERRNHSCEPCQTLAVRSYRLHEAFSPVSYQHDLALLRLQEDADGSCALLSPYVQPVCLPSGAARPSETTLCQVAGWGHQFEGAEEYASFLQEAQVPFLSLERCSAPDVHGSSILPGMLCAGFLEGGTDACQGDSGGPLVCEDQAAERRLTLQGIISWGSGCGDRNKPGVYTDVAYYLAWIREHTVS
# thrombin 1536 = inhibitors of human thrombin. alpha-thrombin, Boc-VPR-AMC fluorogenic substrate cleavage. inhibition, % at 5 µM. 0.26% of 220,000 active;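 active = inhibition at or above 40%; inactive = inhibition below 40%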;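 also: 0% = enzyme with no compound and 100% = wells without enzyme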
#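 Material: Human alpha-thrombin protein | Buffer or medium: pH 7.5 Tris-saline with Tween 20 | Reagent: Boc-VPR-AMC substrate, 15 µM final | Schedule: Reaction at ambient temperature | Detection: AMC fluorescence at 355 nm excitation and 460 nm emission | Evaluation: Percent inhibition scaled between no-compound controls and no-enzyme blanks | Controls: no-compound enzyme wells and no-enzyme blanks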
# FXIa inh = blocks human coagulation factor XIa protease activity; purified FXIa, Boc-Glu-Ala-Arg-AMC fluorogenic substrate; inhibition, % at 5 µM; 0.14% of 220,000 active;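 active = inhibition of at least 40%; inactive = inhibition below 40%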;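 also: fluorescence of freed AMC excited at 355 nm; 0% = enzyme without compound and 100% = no enzyme blank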
# * marks the source's active call; other numbers are inactive results; . = not tested or not shown. Sampled rows, rich in hits. Any-hit rate of the full collection: about 1.4%.
SMILES,Calpain2 inh,KLK5 inh,FXIIa inh 1536,thrombin 1536,FXIa inh
O=C(Nc1ccc(Cl)cc1)NC1CCCC1Cc1ccco1 (configuration not stated),40,-6,14,-2,1
CCCOc1ccc(S(=O)(=O)N2C(=O)CC(=O)N(Cc3ccc(OCC)cc3)C2=O)cc1,23,-3,13,1,1
CC(=O)N1CCCc2cc(S(=O)(=O)N3CCc4ccccc4C3)ccc21,25,-2,10,-6,1
Cc1cc(Br)ccc1SCC(=O)OCC(=O)c1c(N)n(C)c(=O)n(C)c1=O,77*,-10,5,-8,1
CCCCNC(=O)CC(NS(=O)(=O)c1ccc(C)cc1)c1ccco1 (configuration not stated),3,0,14,1,10
COCCCn1c(=S)[nH]c2sc3c(c2c1=O)CCCS3,16,5,10,2,3
FC(F)(F)c1nnc2ccc(NCc3ccccc3)nn12,92*,-9,0,0,-4
COc1cc([N+](=O)[O-])ccc1-c1ccc(/C=N/NC(=O)c2ccccc2O)o1,54*,-2,7,1,0
O=C(CN1C(=O)/C(=C/c2cccc(Br)c2)SC1=S)Nc1cccnc1,-12,.,15,2,4
COc1cccc(NC(=O)CN(C)CC(=O)Nc2ccc(Cl)cc2[N+](=O)[O-])c1,55*,-5,3,-9,-2
O=C(NNC(=O)c1cccnc1)Nc1ccc([N+](=O)[O-])cc1,32,42*,24,34,9
COc1ccccc1NC(=O)N(Cc1ccco1)Cc1cc2cccc(C)c2[nH]c1=O,5,-5,9,2,2
Clc1ccccc1-c1nc(-c2cccnc2)no1,10,57*,15,16,9
Cc1ccc(CSc2nnc(-c3ccncc3)n2CC2CCCO2)cc1 (configuration not stated),16,81*,26,19,9
CC(C)CCN(C(=O)Nc1ccccc1)C(C)c1cccs1 (configuration not stated),51*,-9,3,-9,0
COC(=O)c1cccc(NC(=O)c2cccc(OC)c2)c1,53*,-16,1,-10,-8
O=C1OC(Nc2ccccn2)c2ccccc21 (configuration not stated),-20,3,18,4,4
CCC1(c2ccc(F)cc2)NC(=O)N(CC(=O)Nc2ccc(S(N)(=O)=O)cc2)C1=O (configuration not stated),7,-3,7,-5,-3
CCOC(=O)C1CSc2[nH]c(=O)sc2C1c1ccccc1 (configuration not stated),20,-6,-3,-4,-9
CCOc1cc(/C=N/NC(=O)c2ccncc2)ccc1OS(C)(=O)=O,106*,-15,13,-6,7
CSc1ncc(CN2CCN(C3CCCC3)C(CCO)C2)cn1 (configuration not stated),-28,.,11,4,4
Cc1ccc(CSc2ncnc3c2cnn3-c2ccc(C)cc2)cc1,14,45*,41*,21,22
COC(=O)CS(=O)(=O)c1nnc([C@H](Cc2ccccc2)NC(=O)OC(C)(C)C)o1,-14,-5,42*,2,0
NS(=O)(=O)c1ccc(CCNCc2cc(Br)ccc2OCc2ccccc2F)cc1,53*,.,2,0,0
CCOc1ncccc1C(=O)OCC(=O)Nc1ccc(C(N)=O)cc1,15,42*,45*,3,14
SMILES,Calpain2 inh,KLK5 inh,FXIIa inh 1536,thrombin 1536,FXIa inh
O=C(O)CC12CSc3[nH]c(=O)sc3C1c1ccccc1OC2=O (configuration not stated),54*,0,15,7,3
Nc1nonc1C(=O)NCCNCc1cc(Br)ccc1OCc1ccccc1F,75*,-21,2,-14,0
O=C(CCCc1ccccc1)Nc1cccc2c1CCCC2,-7,-12,5,0,3
O=C(CN(Cc1ccco1)C(=O)Cn1nnc(-c2cccs2)n1)NCC1CCCO1 (configuration not stated),-29,2,14,-3,-3
O=C(N/N=C/c1ccc(F)cc1)c1ccccc1,-21,2,10,-7,0
CCCc1ccc(OC(=O)c2ccc(O)cc2Cl)cc1,62*,0,3,17,-2
CCCOc1ccc2oc(=O)c3c(c2c1)CCCN3C(=O)CN(C)Cc1ccccc1,-121,8,12,-3,1
O=C(COc1ccccc1)N/N=C/c1ccc(O[C@@H]2O[C@H](CO)[C@@H](O)[C@H](O)[C@H]2O)cc1,2,-20,12,-2,5
O=C1C(C=NCCN2CCOCC2)=C(O)c2ccccc21,-4,-13,5,-4,4
CC1(C)CC(=O)C(N=Nc2ccc(Br)cc2)=C(O)C1,20,25,75*,19,26
CCOC(=O)CSc1nnc(CNC(=O)c2ccc(S(=O)(=O)N3CCOCC3)cc2)n1C,-10,-24,-8,0,6
CCC1Sc2ccccc2N(CC(=O)NC2CCCCC2)C1=O (configuration not stated),-10,0,1,-1,-9
CN(C)N1C(N)=C(C#N)C(c2cccc3ccccc23)C2=C1CC(c1ccccc1)CC2=O (configuration not stated),-82,-16,14,1,7
O=C(NCc1nnc(SCC(=O)N2CCCC2)o1)c1c(F)cccc1Cl,-32,-6,8,-2,-1
COc1cc(C2N3CC4(C)CN2CC(C)(C3)C4)ccc1O (configuration not stated),25,-22,6,-1,0
Cc1cc(N(C)C)c(C#N)c(NCc2ccccc2)n1,1,64*,27,19,3
CCCCC#Cc1cncc(C(=O)N/N=C/c2ccccc2)c1,-29,1,5,-4,3
COc1ccccc1CN1CCNC(=O)C1CC(=O)N(C)Cc1cnccn1 (configuration not stated),11,42*,49*,22,32
COC(=O)CCCCCC(CCC(=O)OC)NC(C)=O (configuration not stated),8,51*,16,24,6
c1ccc(COc2ccc(CN3CCN(c4ccccn4)CC3)cc2)cc1,17,-16,-4,-5,6
CCc1cccc(C)c1NC(=O)CN(C)Cc1ccccc1F,5,-7,13,-3,8
Cc1nc(-c2ccc(S(=O)(=O)Nc3ccc(Br)cc3Cl)s2)cs1,63*,0,5,-7,0
O=C(Cn1c(-c2cscn2)nc2ccccc21)Nc1ccccc1F,-6,42*,22,32,8
O=c1[nH]c(=O)n(Cc2ccco2)c2c1C(C(F)(F)F)(C(F)(F)F)N=C(c1ccc(F)cc1)N2,-156,4,4,-3,-3
CCc1ccc(NC(=O)CCn2cccc2)cc1,-53,15,14,11,41*
